The source of these data is ChEMBL document CHEMBL1156823, “Design and synthesis of novel quinone inhibitors targeted to the redox function of apurinic/apyrimidinic endonuclease 1/redox enhancing factor-1 (Ape1/ref-1)” (J Med Chem, 2010).

For test [1], the target named is T1, DNA repair nuclease/redox regulator APEX1 (Homo sapiens, UniProt P27695). Description: Inhibition of Ape1/ref-1 endonuclease activity up to 100 uM.
Test [2] is described as follows: Growth inhibition of human Hey-C2 cells after 72 hrs by MTS assay. Format: functional. To be noted: Hey-C2, 72 h. A digest of the protocol: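 Hey-C2 ovarian cancer cells grown in RPMI 1640 with 10% fetal calf serum; 2–4,000 cells per well in triplicate, adhered overnight, then exposed to drug for 72 h at 37 °C. MTS reagent (0.05 mg/mL) added for 4 h at 37 °C, absorbance read at 490 nm, normalized to media-alone wells. GI50 is the average of three experiments.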

The target of test [3] is T1, DNA repair nuclease/redox regulator APEX1. Nature of the test: Inhibition of Ape1/ref-1 redox activity in presence of 0.02 mM DTT and human Hey-C2 cells nuclear extracts by EMSA. Format: cell-free. A digest of the protocol:
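Purified Ape1 reduced with 1.0 mM DTT at 37 °C for 10 min, then diluted in PBS. Poly(dI-dC) added for 5 min, then HEX-labeled AP-1 consensus duplex (0.1 pmol) for 30 min at room temperature. Final DTT 0.02 mM.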
For orientation: A gel shift assay detects complexes by their altered migration in electrophoresis.

Activity calls are given as the source filed them. The calls are words filed in the database; no cut-off is given here.

What is called GI50 is the concentration that inhibits growth by half. Lower therefore signals more potent growth inhibition. By IC50 is commonly meant the concentration needed to halve the response being measured.

T1 sequence (P27695 whole entry): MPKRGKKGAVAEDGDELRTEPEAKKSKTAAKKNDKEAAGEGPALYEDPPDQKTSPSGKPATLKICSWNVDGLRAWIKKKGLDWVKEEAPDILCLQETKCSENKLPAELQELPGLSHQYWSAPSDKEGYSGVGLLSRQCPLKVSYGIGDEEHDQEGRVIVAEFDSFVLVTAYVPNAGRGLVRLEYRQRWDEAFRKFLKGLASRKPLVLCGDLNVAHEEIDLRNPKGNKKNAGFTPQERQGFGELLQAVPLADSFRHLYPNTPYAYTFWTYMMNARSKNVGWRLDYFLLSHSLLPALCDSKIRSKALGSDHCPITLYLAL

On to `C/C(=C\C1=C(Cl)C(=O)c2ccccc2C1=O)C(=O)O`, for which, in test [1], the inhibition result is “inactive”. Further, the GI50 in test [2] is 15 µM.
Turning to `COC1=C(OC)C(=O)C(/C=C(\C)C(=O)O)=C(C)C1=O`, the inhibition result in test [1] was “inactive”. Halving of growth in test [2] (GI50) required 130 µM.
Take `COC1=C(/C=C(\C)C(=O)O)C(=O)c2ccccc2C1=O`: the inhibition result in test [1] is “inactive”. In test [2], it took 40 µM to inhibit growth by half (GI50). In addition, the IC50 in test [3] worked out at 1 µM.
Turning to `CSC1=C(/C=C(\C)C(=O)O)C(=O)c2ccccc2C1=O`, in test [1], the inhibition entry was “inactive”. For the same molecule, in test [2], the GI50 turned out to be 30 µM.
On the same counts, the results for `CCCCCCCCC/C(=C\C1=C(C)C(=O)C(OC)=C(OC)C1=O)C(=O)NCCO` are “inactive” and 35 µM.
On to `CCCCCCCCC/C(=C\C1=C(C)C(=O)C(OC)=C(OC)C1=O)C(=O)O` [APX-3330], for which the inhibition result in test [1] was “inactive”. This molecule displayed a GI50 in test [2] of 35 µM.
As for `COCC/C(=C\C1=C(Br)C(=O)c2ccccc2C1=O)C(=O)O`, the inhibition entry in test [1] was “inactive”. The molecule further showed a GI50 in test [2] of 25 µM. Moreover, the IC50 in test [3] came out at 1 µM.
On to `COC1=C(OC)C(=O)C(/C=C/C(=O)O)=C(C)C1=O`, for which the inhibition result in test [1] was “inactive”. The molecule also gave a concentration for 50% growth inhibition (GI50) in test [2] of 250 µM.
For `COCC/C(=C\C1=C(C)C(=O)c2ccccc2C1=O)C(=O)O`, the inhibition result in test [1] is “inactive”. The GI50 in test [2] was 30 µM.
For `C/C(=C\C1=C(F)C(=O)c2ccccc2C1=O)C(=O)O`, in that order: “inactive” and 50 µM.
Molecule `C/C(=C\C1=C(Br)C(=O)c2ccccc2C1=O)C(=O)O` returned a GI50 in test [2] of 13 µM.
As to `COCC/C(=C\C1=C(C)C(=O)C(OC)=C(OC)C1=O)C(=O)O`, the inhibition result in test [1] is “inactive”. The molecule also returned a 50% growth inhibitory concentration (GI50) in test [2] of 200 µM.
As for `COC1=C(OC)C(=O)C(/C=C(\C)C(=O)O)=C(Cl)C1=O`, in test [1], the inhibition result is “inactive”. Further, the GI50 in test [2] is 45 µM. In addition, in test [3], the IC50 is 3 µM.
With `C/C(=C\C1=C(Cl)C(=O)c2ccccc2C1=O)C(=O)NCCO`, in test [1], the inhibition entry is “inactive”. For the same molecule, the concentration for 50% growth inhibition (GI50) in test [2] stood at 8 µM. For the same molecule, the IC50 in test [3] was 1 µM.
As to `O=C(O)CCC1=C(Br)C(=O)c2ccccc2C1=O`, the inhibition result in test [1] is “inactive”. For the same molecule, halving of growth in test [2] (GI50) required 15 µM.
Consider `COCC/C(=C\C1=C(Cl)C(=O)c2ccccc2C1=O)C(=O)O`, for which the inhibition result in test [1] was “inactive”. This molecule displayed a concentration for 50% growth inhibition (GI50) in test [2] of 30 µM.
For `C/C(=C\C1=CC(=O)c2ccccc2C1=O)C(=O)O`, in test [1], the inhibition entry is “inactive”. Further, the 50% growth inhibitory concentration (GI50) in test [2] is 20 µM. Also, the IC50 in test [3] is 3 µM.
Consider `CCCC/C(=C\C1=C(C)C(=O)C(OC)=C(OC)C1=O)C(=O)O`, for which the inhibition result in test [1] is “inactive”. Further, in test [2], the GI50 amounted to 85 µM.
On the same counts, the results for `CC1=C(/C=C(\C)C(=O)O)C(=O)c2ccccc2C1=O` are “inactive” and 45 µM.
Take `C/C(=C/C1=C(Cl)C(=O)c2ccccc2C1=O)C(=O)O`: the inhibition entry in test [1] is “inactive”. The same molecule came in with a 50% growth inhibitory concentration (GI50) in test [2] of 30 µM. In addition, in test [3], the IC50 was found to be 2 µM.
